Results reported in ChEMBL document CHEMBL1141721, “Structure-toxicity relationship of aminoglycosides: correlation of 2'-amine basicity with acute toxicity in pseudo-disaccharide scaffolds” (Bioorg Med Chem, 2008).
≈ marks a conversion by molar mass, not a printed value.

How the values were obtained:
Bacillus subtilis = assay: Antimicrobial activity against Bacillus subtilis by double-microdilution method; format: functional
In short: (§1)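 Double-microdilution method following NCCLS, starting at 384 µg/mL of compound with doubling dilutions. Run in triplicate (a table footnote says duplicates), with analogous results in three separate experiments.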

[1] = system: Staphylococcus epidermidis; assay: Antimicrobial activity against Staphylococcus epidermidis ATCC 12228 by double-microdilution method; format: functional; in short: as §1
Pseudomonas aeruginosa [2] = assay: Antimicrobial activity against Pseudomonas aeruginosa 590 isolate by double-microdilution method; format: functional; in short: as §1
[3] = Toxicity in iv dosed ICR mouse assessed as effect on mortality after 4 days; format: organism-based; settings: in vivo
Escherichia coli [4] = assay: Antimicrobial activity against Escherichia coli R477-100 by double-microdilution method; format: functional
Pseudomonas aeruginosa [5] = assay: Activity of Pseudomonas aeruginosa APH(3')-2b assessed as rate of NADH absorbance decrease by pyruvate kinase/lactate dehydrogenase coupled assay
In short: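 Recombinant APH(3')-IIb purified on a neomycin B affinity column. Substrate neamine 1–100 μM, inhibitor 0–1000 μM. Preincubation 5 min at 37 °C, then started with enzyme. NADH loss read at 340 nm; Ki by nonlinear regression.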

[6] = Inhibition of Pseudomonas aeruginosa APH(3')-2b assessed as rate of NADH absorbance decrease by pyruvate kinase/lactate dehydrogenase coupled assay
In short: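 Purified recombinant APH(3')-IIb, affinity-purified on a neomycin B column. ATP consumption followed by pyruvate kinase/lactate dehydrogenase coupling as NADH decrease at 340 nm. Buffer: 50 mM Tris-HCl pH 7.5, 40 mM KCl, 10 mM MgCl2, 1 mM ATP, 2.5 mM PEP. Neamine substrate 1–100 µM, inhibitor 0–1000 µM. 5 min preincubation at 37 °C, started with enzyme. Ki by nonlinear regression.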

Escherichia coli [7] = assay: Inhibition of translation in Escherichia coli S30 extract by coupled transcription/translation assay; format: functional
In short: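 E. coli S30 extract for circular DNA with pBES-Tluc plasmid, coupled transcription/translation. 25 µL reactions with varied aminoglycoside concentrations, 60 min at 37 °C, then 5 min on ice. Diluted into Tris-phosphate 25 mM pH 7.8 buffer with DTT, CDTA, glycerol, Triton X-100 and BSA. Luciferase luminescence read at once; IC50 fitted from concentration-response curves of at least two independent experiments.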

Pseudomonas aeruginosa [8] = assay: Antimicrobial activity against Pseudomonas aeruginosa ATCC 27853 by double-microdilution method; format: functional
Pseudomonas aeruginosa [9] = assay: Antimicrobial activity against Pseudomonas aeruginosa 584/5 isolate by double-microdilution method; format: functional
Escherichia coli [10] = assay: Antimicrobial activity against Escherichia coli XL1 expressing APH(3')-1a by double-microdilution method; format: functional
Escherichia coli [11] = assay: Antimicrobial activity against Escherichia coli ATCC 25922 by double-microdilution method; format: functional

Row | Structure (SMILES) | MIC (Bacillus subtilis) [µg/mL] | MIC [1] [µg/mL] | MIC (Pseudomonas aeruginosa [2]) [µg/mL] | LD50 at 96 h [3] [mg/kg] | MIC (Escherichia coli [4]) [µg/mL] | Km (Pseudomonas aeruginosa [5]) [µM] | kcat (Pseudomonas aeruginosa [5]) [s⁻¹] | Ki [6] [µM] | IC50 (Escherichia coli [7]) [µM] | MIC (Pseudomonas aeruginosa [8]) [µg/mL] | MIC (Pseudomonas aeruginosa [9]) [µg/mL] | MIC (Escherichia coli [10]) [µg/mL] | MIC (Escherichia coli [11]) [µg/mL]
1 | CNC1C(O)C(OC2C(N)CC(N)C(OC3OC(CN)CCC3N)C2O)OCC1(C)O (stereo not drawn) [GENTAMICIN C1A] | 6 (≈ 13.3 µM) | 6 (≈ 13.3 µM) | 384 (≈ 854 µM) |  |  |  |  |  |  |  |  |  | 
2 | NC[C@H]1O[C@H](O[C@H]2[C@H](O)[C@@H](O)[C@H](N)C[C@@H]2N)[C@H](N)[C@@H](O)[C@@H]1O [NEAMINE] |  |  |  | 161 | 96 (≈ 298 µM) | 10.3 | 1.7 |  |  |  |  |  | 
3 | NC[C@@H]1CC[C@@H](N)[C@@H](O[C@H]2[C@H](O)[C@@H](O)[C@H](N)C[C@@H]2N)O1 [GENTAMINE C1A] |  |  |  | 103 | 192 (≈ 661 µM) |  |  | 650 |  |  |  |  | 
4 | CN[C@@H]1[C@@H](O)[C@@H](O[C@@H]2[C@@H](O)[C@H](O[C@H]3O[C@H](CN)[C@H]4OCO[C@@H]4[C@H]3N)[C@@H](N)C[C@H]2N)OC[C@]1(C)O | 12 (≈ 24.3 µM) | 24 (≈ 48.6 µM) | 48 (≈ 97.3 µM) | 226 | 48 (≈ 97.3 µM) |  |  |  | 0.038 | 24 (≈ 48.6 µM) | 24 (≈ 48.6 µM) | 12 (≈ 24.3 µM) | 48 (≈ 97.3 µM)
5 | NC[C@H]1O[C@H](O[C@H]2[C@H](O)[C@@H](O)[C@H](N)C[C@@H]2N)[C@H](N)[C@H]2OCO[C@@H]21 |  |  |  | 303 | > 384 |  |  | 642 |  |  |  |  | 
